Experimental data: publication PMC4936951 (Molecular pharmaceutics, 2016)
Several values for one entry are separate records, joined by “and”; a condition that tells them apart may be missing. Identical values can stand only once. Like-named read-outs stand apart in the source and are kept apart here.

Legend:
[1] = test system: δOR+ (HCT 116/δOR) and δOR− (HCT 116) tumor xenografts; assay: Dose determination by in vivo fluorescence imaging of bilateral tumor xenografts; parameters: species or system nu/nu mice; conditions: 50 nmol/kg i.v., 24 h post-administration
Outline: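 Female nu/nu mice received 8×10^6 cells, HCT 116 in the left flank and HCT 116/δOR in the right, and were imaged after 1 week. Dose given by tail-vein i.v. injection. Animals imaged immediately to confirm injection, then at 24 h, on an IVIS 200. Agent stored in dark aliquots at −80°C; animals kept in a dark chamber. Autofluorescence ratio taken from radiance in identical ROIs on background-subtracted Cy5 and autofluorescence images.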

[2] = test system: HCT 116/δOR cells; assay type: cell-based, human
Outline: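 HCT 116/δOR cells (DMEM/F12, 10% calf serum, 1% pen/strep) on glass-bottom dishes, PBS-rinsed, exposed to 2.5 nM agent in Fluorobrite DMEM at 37°C, 5% CO2. Imaged every 30 s for 15 min; then rinsed and imaged in fresh medium, 4 fields every 10 min to 24 h (40× oil, Cy5, 1.5 s). Per-cell ROI intensity×area gave cytoplasm and membrane (total minus cytoplasm) fluorescence; 11–25 cells/day, three days.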

[3] = test system: HCT 116/δOR (positive) and HCT 116/RFP (negative) DWC tumors; assay: Intravital confocal microscopy in dorsal skinfold window chamber; assay type: in vivo, mouse
Outline: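 Dorsal skinfold window chamber mice carrying HCT 116/δOR or HCT 116/RFP tumors received 45 nmol/kg via tail vein. Confocal imaging with 25× lens, 3570 pixels/min: continuous for 30 min, including 1, 1.5, 2 and 5 min frames, then further time points up to 24 h. Mean intensity ROIs placed in the vessel interior, in adjacent tumor tissue, and over tumor across time.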

[4] = test system: δOR+ (HCT 116/δOR) and δOR− (HCT 116) tumor xenografts; assay type: in vivo, athymic nude female mice; conditions: for Rate of uptake, Slope × 10^7 / Rate of clearance, Slope × 10^7: linear regression, n=5
Outline: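 Athymic nude female mice carried bilateral xenografts of 8×10^6 HCT 116 (left) and HCT 116/δOR (right) cells, grown to mean 500 mm3 by caliper (length×width²/2). Single i.v. dose of 4.5 nmol/kg. IVIS 200 Cy5 imaging at 3, 9, 15, 30, 45 min and 1.5, 3, 6, 12, 18, 24, 48, 72, 96, 168 h. Readout after background subtraction and pre-injection autofluorescence correction: ROI mean surface radiance in efficiency units.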

[5] = test system: tumors and organs (spleen, pancreas, liver, kidneys, GI tract, heart, lungs); assay: Ex vivo biodistribution by fluorescence imaging of excised tumors and organs; assay type: in vivo, mice; conditions: 4.5 nmol/kg
Outline: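 Separate group of bilateral HCT 116 / HCT 116/δOR xenograft mice given 4.5 nmol/kg. At 0, 7.5 min, 15 min, 45 min, 3 h, 6 h, 24 h and 48 h: imaged in vivo, then euthanized. Tumors, spleen, pancreas, liver, kidneys, GI tract, heart and lungs excised and fluorescence-imaged ex vivo. Animals kept in low light after dosing.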

[6] = molecular target: δ-opioid receptor; conditions: read-out: Ki (binding affinity); δ-opioid receptor antagonist; cited from earlier work
[7] = 45 nmol/kg via tail vein, δOR negative tumor vessel

Substance: Dmt-Tic-Lys(Cy5)-OH [Dmt-Tic-Cy5]
- fold of enhancement (FOE) δOR+ tumor relative to δOR− tumor [1]: 5 fold
- maximum ratio of fluorescence inside (cytoplasm)/outside (cell membrane) ([2]; 2.5 nM): 1.69
- time to observed cell-surface labeling after addition of ligand ([2]; 2.5 nM): ~ 2 min and 2 min
- period of gradual tumor cell internalization ([2]; after addition of agent): 6 h and ~ 7 h and 7 h
- time of clearance from tumor vasculature [3, 7]: ≤ 2 min
- time to peak intensity in tumor vasculature [3, 7]: ≤ 1 min
- time of highest fluorescence intensity in negative tumor (intravital) ([3]; 45 nmol/kg, HCT 116/RFP DWC tumor): 10 min
- time of highest fluorescence intensity in positive tumor (intravital) ([3]; 45 nmol/kg, HCT 116/δOR DWC tumor): 30 min
- time of clearance of fluorescence from negative tumor (intravital) ([3]; 45 nmol/kg, positive tumor still strong signal): ≤ 24 h
- time of clearance from δOR− tumor (nearly pre-injection levels) ([4]; 4.5 nmol/kg i.v.): ≤ 6 h
- time of maximum fluorescence in δOR− tumor ([4]; 4.5 nmol/kg i.v.): 15 min
- time of maximum fluorescence signal in δOR+ tumor ([4]; 4.5 nmol/kg i.v.): 3 h
- time of systemic clearance ([4]; 4.5 nmol/kg i.v., based on clearance from negative tumor): ≤ 6 h
- enhancement in positive tumor relative to negative tumor ([4]; 4.5 nmol/kg, from 30 min to 96 h post-administration): > 3 fold
- Mean FOE (+ tumor/− tumor) ([4]; 4.5 nmol/kg, time 0.15 h): 2.7
- Mean FOE (+ tumor/− tumor) ([4]; 4.5 nmol/kg, time 0.25 h): 2.7
- Mean FOE (+ tumor/− tumor) ([4]; 4.5 nmol/kg, time 0.50 h): 3.2
- Mean FOE (+ tumor/− tumor) ([4]; 4.5 nmol/kg, time 0.75 h): 4.5
- Mean FOE (+ tumor/− tumor) ([4]; 4.5 nmol/kg, time 1 h): 6.5
- Mean FOE (+ tumor/− tumor) ([4]; 4.5 nmol/kg, time 3 h): 9.7
- Mean FOE (+ tumor/− tumor) ([4]; 4.5 nmol/kg, time 6 h): 17.5
- Mean FOE (+ tumor/− tumor) ([4]; 4.5 nmol/kg, time 12 h): 13.5
- Mean FOE (+ tumor/− tumor) ([4]; 4.5 nmol/kg, time 18 h): 26.7
- Mean FOE (+ tumor/− tumor) ([4]; 4.5 nmol/kg, time 24 h): 20.6
- Mean FOE (+ tumor/− tumor) ([4]; 4.5 nmol/kg, time 48 h): 8.9
- Mean FOE (+ tumor/− tumor) ([4]; 4.5 nmol/kg, time 72 h): 10.8
- Mean FOE (+ tumor/− tumor) ([4]; 4.5 nmol/kg, time 96 h): 5.6
- Mean FOE (+ tumor/− tumor) ([4]; 4.5 nmol/kg, time 168 h): 1.8
- ratio of enhancement in target positive tumors ([4]; maintained from 6 h to 24 h post-administration): approximately 20 fold
- Rate of uptake, Slope × 10^7 ([4]; δOR+ tumor, 0 to 0.75 h): 264 Efficiency/h
- Rate of clearance, Slope × 10^7 ([4]; δOR+ tumor, 3 to 96 h): −1.45 Efficiency/h
- Rate of uptake, Slope × 10^7 ([4]; δOR− tumor, 0 to 0.25 h): 211 Efficiency/h
- Rate of clearance, Slope × 10^7 ([4]; δOR− tumor, 0.25 to 24 h): −14.6 Efficiency/h
- fluorescence signal in heart, lungs, GI tract, spleen and pancreas (ex vivo) [5]: minimal to no fluorescence signal
- time of decrease to pre-injection levels in kidney and liver (ex vivo) ([5]; n=5): ≤ 24 h
- time of highest fluorescence signal in kidney and liver (ex vivo) ([5]; n=5): 15 min
- Ki [6]: 3 nM
